We go through eight compounds from ChEMBL document CHEMBL1137995, “Synthesis of some newer analogues of substituted dibenzoyl phenol as potent anti-inflammatory agents” (Bioorg Med Chem Lett, 2004).

Data set [1] concerns Rattus norvegicus. The data set is described as follows: Percent of carageenam induced paw oedema inhibition in rat as a measure of anti-inflammatory activity at 20 mg/kg dose on peroral administration. It is filed as functional. As to conditions: route oral. In a few lines:
(§1)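 Albino rats (125–160 g), five per group, dosed orally at 20, 40 or 80 mg/kg. After 30 min, 0.2 mL of 1% carrageenan in 0.9% NaCl was injected subcutaneously into the plantar aponeurosis of the hind paw. Paw volume was read by water plethysmometer at injection and at 3 h. Inhibition = (1 − Gt/Gc) × 100 against a carrageenan-only control group of five rats.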

Data set [2] concerns Rattus norvegicus. Nature of the data set: Ulcerogenic activity was measured in fasting rat with ulcer on peroral administration of 200 mg/kg. In kind it is functional. As to conditions: route oral. The method, boiled down: (§2)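 Rats (200–230 g), ten per group, fasted 24 h, given a single oral dose of 100, 200 or 400 mg/kg. Animals were killed 5 h after dosing. Stomach and small intestine were examined under a microscope for hyperaemia, epithelial shedding, petechiae, frank haemorrhage, and erosion or ulceration. Values are percent of animals showing hyperaemia or showing ulcer.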

Data set [3] deals with Rattus norvegicus. Nature of the data set: Percent of carageenam induced paw oedema inhibition in rat as a measure of anti-inflammatory activity at 40 mg/kg dose on peroral administration. In kind it is functional. As to conditions: route oral. In a few lines:
as §1

Data set [4] in a line: Acute lethal dose of compound was determined in mice when administered perorally. It is filed as ADME. The note with it: mouse, in vivo, po; read-out: ALD50. In a few lines: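 Albino mice (25–30 g), groups of 10 per dose level, given test compound at several dose levels. Percent mortality in each group was recorded 24 h after dosing. The approximate 50% lethal dose (ALD50) was calculated by the Smith method.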

The species named for data set [5] is Rattus norvegicus. Nature of the data set: Effective dose of compound for anti-inflammatory activity. It is filed as functional.
The species named for data set [6] is Oryctolagus cuniculus. Nature of the data set: Percent inhibition of cyclooxygenase activity of compound at 10 uM concentration. In kind it is functional. In a few lines: (§3)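 Microsomes came from rabbit distal colon mucosa, homogenized in Tris pH 8.0, centrifuged, resuspended and recentrifuged, and used immediately. Microsomes were preincubated with test agent 10 min at 37 °C in Tris–HCl pH 8.0 containing 2 mM glutathione, 5 mM L-tryptophan and 1 µM haematin. Then 20 µM arachidonic acid with [1-14C] tracer was added and reacted 5 min at 37 °C. PGE2 was separated by HPLC, radioactivity counted by scintillation, and inhibition taken against paired controls.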

Data set [7] relates to Rattus norvegicus. Nature of the data set: Ulcerogenic activity was measured in fasting rat with ulcer on peroral administration of 100 mg/kg. As to conditions: route oral. In kind it is functional. In a few lines:
as §2

Data set [8] relates to Rattus norvegicus. The data set is described as follows: Ulcerogenic activity was measured in fasting rat with hyperaemia on peroral administration of 100 mg/kg. As to conditions: route oral. It is filed as functional. In a few lines:
as §2

The test system of data set [9] is Rattus norvegicus. The data set is described as follows: Percent of carageenam induced paw oedema inhibition in rat as a measure of anti-inflammatory activity at 80 mg/kg dose on peroral administration. It is filed as functional. The note with it: route oral. In a few lines:
as §1

For data set [10], the system named is Rattus norvegicus. The data set is described as follows: Ulcerogenic activity was measured in fasting rat with hyperaemia on peroral administration of 200 mg/kg. It is filed as functional. As to conditions: route oral. In a few lines: as §2
Data set [11] concerns Rattus norvegicus. Nature of the data set: Ulcerogenic activity was measured in fasting rat with ulcer on peroral administration of 400 mg/kg. It is filed as functional. As to conditions: route oral. The method, boiled down:
as §2

Data set [12] concerns Rattus norvegicus. Nature of the data set: Ulcerogenic activity was measured in fasting rat with hyperaemia on peroral administration of 400 mg/kg. In kind it is functional. As to conditions: route oral. In a few lines:
as §2

The species named for data set [13] is Oryctolagus cuniculus. The data set is described as follows: Percent inhibition of cyclooxygenase activity of compound at 10 uM concentration; No inhibition. It is filed as functional. In a few lines: as §3

Activity calls are given as the source filed them. The rule behind the calls is not given here.

Turning to `Cc1ccccc1C(=O)c1cc(C)c(O)c(C(=O)c2ccccc2)c1`, the figures for the “Antiinflammatory Activity” value in the data set on Rattus norvegicus [1], in the data set with Rattus norvegicus [3] and in the data set on Rattus norvegicus [9] were 14.1%, 29.5% and 55.3%, respectively. Further, the Ulcerogenic activity in the data set with Rattus norvegicus [2] came out at 20%; with Rattus norvegicus [7], 10%; in the data set with Rattus norvegicus [8], 40%; with Rattus norvegicus [10] it was 60%; in the data set with Rattus norvegicus [11], 40%; with Rattus norvegicus [12], 100%. Moreover, the LD50 in data set [4] is over 1000 mg/kg. For the same compound, it took a dose of 78.3 mg/kg to reach the 50% effect level in the data set filed under Rattus norvegicus [5] (ED50). Further, the Inhibition (commonly the percentage by which the read-out fell short of the control) in the data set listed under Oryctolagus cuniculus [6] was 20%.
On to `CC(=O)Oc1ccccc1C(=O)O` [ASPIRIN], for which the “Antiinflammatory Activity” value in the data set with Rattus norvegicus [1] is 30.4%; in the data set with Rattus norvegicus [3], 35.5%; in the data set with Rattus norvegicus [9] it was 59.6%. For the same compound, the Ulcerogenic activity in the data set on Rattus norvegicus [2] worked out at 90%; with Rattus norvegicus [7], 80%; in the data set on Rattus norvegicus [8], 30%; with Rattus norvegicus [10], 60%; in the data set with Rattus norvegicus [11], 90%; in the data set on Rattus norvegicus [12] it was 90%. Also, it took a dose of 98.3 mg/kg to reach the 50% effect level in the data set listed under Rattus norvegicus [5] (ED50). Besides, the Inhibition in the data set filed under Oryctolagus cuniculus [6] is listed as 99%.
On to `Cc1cc(C(=O)c2ccccc2C)c(O)c(C(=O)c2ccccc2C)c1`, for which the “Antiinflammatory Activity” value came out at 16.6% in the data set with Rattus norvegicus [1], 33.2% with Rattus norvegicus [3] and 64.1% in the data set with Rattus norvegicus [9]. In addition, the Ulcerogenic activity was 10% with Rattus norvegicus [2]; 5% in the data set with Rattus norvegicus [7]; 50% in the data set with Rattus norvegicus [8]; 70% in the data set on Rattus norvegicus [10]; 15% in the data set with Rattus norvegicus [11]; 90% in the data set on Rattus norvegicus [12]. The LD50 in data set [4] is over 1000 mg/kg. For the same compound, it took a dose of 77.2 mg/kg to reach the 50% effect level in the data set filed under Rattus norvegicus [5] (ED50). In the data set listed under Oryctolagus cuniculus [6], this compound showed an Inhibition of 70%.
On to `CCCCC1C(=O)N(c2ccccc2)N(c2ccccc2)C1=O` [PHENYLBUTAZONE], for which the “Antiinflammatory Activity” value in the data set on Rattus norvegicus [1] amounted to 31.3%; with Rattus norvegicus [3], 35.5%; in the data set on Rattus norvegicus [9], 57.2%. Further, the Ulcerogenic activity turned out to be 60% in the data set on Rattus norvegicus [2]; 30% in the data set with Rattus norvegicus [7]; 30% with Rattus norvegicus [8]; 60% in the data set on Rattus norvegicus [10]; 90% in the data set with Rattus norvegicus [11]; 90% in the data set with Rattus norvegicus [12]. The Inhibition in the data set filed under Oryctolagus cuniculus [6] was found to be 89%.
Take `Cc1cc(C(=O)c2cccc(Cl)c2)c(O)c(C(=O)c2cccc(Cl)c2)c1`: the “Antiinflammatory Activity” value was determined as 30.3% in the data set with Rattus norvegicus [1], 48.2% in the data set with Rattus norvegicus [3] and 94.1% with Rattus norvegicus [9]. Besides, the inhibition entry in the data set listed under Oryctolagus cuniculus [13] was “inactive”. For the same compound, the Ulcerogenic activity is given as 20% in the data set on Rattus norvegicus [2]; 10% in the data set on Rattus norvegicus [7]; 30% in the data set on Rattus norvegicus [8]; 60% with Rattus norvegicus [10]; 12% in the data set with Rattus norvegicus [11]; 90% in the data set with Rattus norvegicus [12]. The LD50 in [4] was over 1000 mg/kg. For the same compound, the 50% effect level in the data set filed under Rattus norvegicus [5] (ED50) was put at a dose of 51.2 mg/kg.
As for `Cc1ccc(C(=O)c2cc(C)cc(C(=O)c3ccc(C)cc3)c2O)cc1`, the “Antiinflammatory Activity” value in the data set on Rattus norvegicus [1] is on record as 22.2%; with Rattus norvegicus [3], 45.4%; with Rattus norvegicus [9], 77.1%. Besides, the Ulcerogenic activity in the data set on Rattus norvegicus [2] is 30%; in the data set with Rattus norvegicus [7], 20%; in the data set with Rattus norvegicus [8] it was 50%; in the data set on Rattus norvegicus [10], 70%; with Rattus norvegicus [11] it was 40%; in the data set on Rattus norvegicus [12], 100%. Moreover, in [4], the LD50 was over 1000 mg/kg. Further, the 50% effective dose (ED50) (usually the dose that gives a 50% effect, or the effect in half of the subjects) in the data set listed under Rattus norvegicus [5] turned out to be 60.2 mg/kg. Also, in the data set listed under Oryctolagus cuniculus [6], the Inhibition was 87%.
As to `Cc1cc(C(=O)c2ccccc2)c(O)c(C(=O)c2ccccc2)c1`, the “Antiinflammatory Activity” value with Rattus norvegicus [1] came out at 13.7%; with Rattus norvegicus [3], 22.2%; with Rattus norvegicus [9] it was 45.5%. Also, the inhibition result in the data set listed under Oryctolagus cuniculus [13] was “inactive”. The Ulcerogenic activity amounted to 50% in the data set on Rattus norvegicus [2]; 40% in the data set with Rattus norvegicus [7]; 20% in the data set on Rattus norvegicus [8]; 40% in the data set on Rattus norvegicus [10]; 80% in the data set with Rattus norvegicus [11]; 60% in the data set on Rattus norvegicus [12]. Also, the LD50 in data set [4] was over 1000 mg/kg. In addition, the ED50 in the data set listed under Rattus norvegicus [5] was 77.5 mg/kg.
Consider `Cc1ccc(C(=O)c2cc(C(=O)c3ccccc3)cc(C)c2O)cc1`, for which the “Antiinflammatory Activity” value is recorded as 20.1% in the data set on Rattus norvegicus [1], 29.1% with Rattus norvegicus [3] and 62.8% in the data set on Rattus norvegicus [9]. For the same compound, the Ulcerogenic activity is 20% with Rattus norvegicus [2]; 10% in the data set with Rattus norvegicus [7]; 70% in the data set on Rattus norvegicus [8]; 90% in the data set on Rattus norvegicus [10]; 40% in the data set with Rattus norvegicus [11]; 100% with Rattus norvegicus [12]. The LD50 in [4] is over 1000 mg/kg. In the data set listed under Rattus norvegicus [5], this compound returned an ED50 of 62.5 mg/kg. For the same compound, the Inhibition in the data set filed under Oryctolagus cuniculus [6] was determined as 40%.
